Experimental findings from publication PMC8978969 (RSC Advances, 2022) are described below.

A short description of one series: Equilibrium solubility. It is filed as physicochemical. To be noted: for solubility at 24 h: thermodynamic from solid.
Series [1] in a line: Partition coefficients by shake-flask method. It is filed as physicochemical. The method in brief: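 Shake-flask method per OECD guidelines. n-Octanol and ultrapure water were mutually saturated by 24 h in a thermostat shaker, then 72 h standing. After partitioning, phases were centrifuged to separate completely, and drug in each phase was measured by HPLC to give logP. For logD7.4, 0.01 M PBS pH 7.4 replaced water, with otherwise identical steps.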

Another series in a line: Solution stability assay. Format: physicochemical. To be noted: 37 °C.
The nature of series [2]: 24 h kinetic saturation solubilities. It is filed as physicochemical.
A short description of series [3]: Gastrointestinal tract parallel artificial membrane permeability assay. It is filed as in vitro ADME. Particulars: PAMPA. The method in brief:
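Donor solutions were made in Tris buffer pH 6.5 at several drug concentrations starting from 150 μg ml−1. The acceptor-well hydrophobic filter (0.45 μm) was coated with 2% soybean L-α-phosphatidylcholine in n-dodecane, and the acceptor held Tris buffer pH 7.4. The sandwich was incubated 16 h at room temperature. Receiver solution was quantified by HPLC, n = 6. Papp (cm s−1) was calculated from a published equation.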
On the technique in general: PAMPA measures passive passage across an artificial lipid membrane.

A short description of a further series: Cytotoxicity test. Format: cell-based. Particulars: human, Caco-2 cells. The method in brief: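 Caco-2 cells were grown in DMEM with 10% FBS and 1% penicillin/streptomycin at 37 °C in 5% CO2. Cells were seeded at 4 × 10^3 per well and left 16 h. Test compounds were dissolved in DMSO and serially diluted in DMEM, then applied for 24 h. CCK-8 was added for 3 h and absorbance read at 450 nm. IC50 was derived from a concentration–survival plot, mean ± SD of triplicates.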

Converted amounts (≈) assume the structure as drawn. “And” between values parts separate entries of the source, which are not always exact repeats. Identical values can stand only once. Some results are limits rather than exact numbers.

The solubility is the dissolved amount per volume that the medium holds. One may read the thermodynamic solubility as solubility found after equilibrating the solid with the medium. In general, logD refers to the decadic logarithm of the distribution of all forms, ionised or not, between an organic phase and buffer at a given pH. Low readings indicate a more hydrophilic compound, high ones a more lipophilic compound. Broadly, the logP is the decadic logarithm of the partition coefficient of the neutral form, usually between octanol and water. Read a high logP as a more lipophilic compound. Usually kinetic solubility stands for solubility judged after dilution from a stock solution rather than from solid. A word on the Papp: it is a coefficient for how fast a substance crosses the barrier. Low readings indicate slow passage, high ones fast passage. The IC50 is the concentration at which inhibition is half-maximal. High values mean weaker potency in that assay, low ones greater potency in that assay. For `Cc1ccc(S(=O)(=O)NC(=O)NN2CC3CCCC3C2)cc1` (stereo not drawn) [GLI, Gliclazide], the solubility at 24 h was found to be 196 ± 3.32 µg/mL (≈ 606 µM) in the series “Equilibrium solubility” (FaSSIF, 37 °C, pH 6.5, fassif); 30.1 ± 1.07 µg/mL (≈ 93.2 µM) in the series “Equilibrium solubility” (FeSSIF, 37 °C, pH 5, fessif); 43.5 ± 1.67 µg/mL (≈ 135 µM) in the series “Equilibrium solubility” (Milli-Q water, 37 °C, water); 1590 ± 103 µg/mL (≈ 4910 µM) in the series “Equilibrium solubility” (PBS 7.4, 37 °C, pH 7.4, aqueous buffer); 584 ± 23 µg/mL (≈ 1810 µM) in “Equilibrium solubility” (SIF, 37 °C, pH 6.8, fassgf or other biorelevant); 190.6 ± 0.63 µg/mL (≈ 589 µM) in “Equilibrium solubility” (blank FaSSIF, 37 °C, pH 6.5, aqueous buffer). Also, the concentration in solution in the series “Equilibrium solubility” (blank FeSSIF, 37 °C, pH 5, aqueous buffer) (solubility at 24 h) was 28.7 ± 0.99 µg/mL (≈ 88.7 µM). The molecule further had a solubility (thermodynamic) at 24 h in “Equilibrium solubility” (Tris buffer pH 6.5, pH 6.5) of 178 µg/mL (≈ 550 µM). The molecule further returned a logD in series [1] (n-octanol/PBS 7.4, pH 7.4) of 0.45 ± 0.01. Moreover, in series [1] (n-octanol/water), the log partition coefficient (logP) stood at 1.71 ± 0.03. For the same molecule, the “Solution stability in SIF” value in “Solution stability assay” (SIF, whole experiment period (24 h)) is “relatively stable”. The “Initial content remained at 24 h” value in the series “Solution stability assay” (pH 7.4 buffer (PBS 7.4), 20 μg ml^−1 GLI, 24 h) is on record as “zero”. In series [2] (Milli-Q water), this molecule gave a solubility (kinetic) at 12 h of 40.3 µg/mL (≈ 125 µM). Further, the “Time within which peak concentration was achieved” value in series [2] (PBS 7.4, SIF and FaSSIF) is on record as at most 6 h. For the same molecule, the “Time of peak concentration” value in series [2] (water) is given as 4 h. This molecule came in with a Papp at 16 h, 150 μg ml^−1 in series [3] of 2.46 ×10⁻⁶ cm/s. Besides, the midpoint of inhibition in the series “Cytotoxicity test”, the IC50 at 24 h, lay at 20.8 ± 1.11 mM.
As usually defined, the log P is a log measure of how a compound divides between an organic and an aqueous phase. The low end stands for a more hydrophilic compound, the high end for a more lipophilic compound. With “Gliclazide tributyl(tetradecyl)phosphonium ionic liquid [[P6,6,6,14][GLI]]”, the “Solubility, FaSSIF” value in the series “Equilibrium solubility” (FaSSIF (pH 6.5), 37 °C, as GLI, n = 3, mean ± SD) was 34.53 ± 2.79 µg/mL. The “Solubility, PBS 7.4” value in the series “Equilibrium solubility” (PBS pH 7.4, 37 °C, as GLI, n = 3, mean ± SD) worked out at 301.87 ± 6.82 µg/mL. Moreover, the “Solubility, SIF” value in “Equilibrium solubility” (SIF (pH 6.8), 37 °C, as GLI, n = 3, mean ± SD) came to 102.43 ± 11.54 µg/mL. Also, the “Solubility, Blank FaSSIF” value in “Equilibrium solubility” (blank FaSSIF, 37 °C, as GLI, n = 3, mean ± SD) amounted to 32.14 ± 1.56 µg/mL. In addition, in the series “Equilibrium solubility” (water, 37 °C, 24 h, as GLI, n = 3, mean ± SD), the “Solubility, Water” value is 1.5 µg/mL and 1.51 ± 0.13 µg/mL. In series [1] (n-octanol/PBS 7.4, 37 °C), the “log D7.4” value was determined as 0.69 ± 0.02. Further, the “log P” value in series [1] (n-octanol/water, 37 °C) was found to be 2.72 ± 0.24.
